Experimental data as given in ChEMBL document CHEMBL4825764, “Flavonoid Monomers as Potent, Nontoxic, and Selective Modulators of the Breast Cancer Resistance Protein (ABCG2)” (J Med Chem, 2021).
Calls of active or inactive are those of the source. No cut-off for these calls is given here.

Assays:
L929 = test: Cytotoxicity against mouse L929 cells assessed as reduction in cell viability; format: cell-based
Homo sapiens [1] = organism: Homo sapiens; test: Selectivity index, ratio of EC50 for inhibition of P-gp (unknown origin) expressed in LCC6MDR cells assessed as reversal of paclitaxel resistance to EC50 for inhibition of BCRP (unknown origin) transfected in HEK293/R2 cells assessed as reversal of topotecan resistance; format: cell-based
How it was run: (§1)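 Selectivity index is the EC50 against the other transporter's line divided by the EC50 in the BCRP line. All values come from 5-day MTS reversal assays. These use topotecan in HEK293/R2 (0–2000 nM) or MCF7-MX100 (0–100 μM), doxorubicin in 2008/MRP1, and paclitaxel in LCC6MDR, each with modulator at 0–1000 nM.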

Homo sapiens [2] = organism: Homo sapiens; test: Selectivity index, ratio of EC50 for inhibition of P-gp (unknown origin) expressed in LCC6MDR cells assessed as reversal of paclitaxel resistance to EC50 for Inhibition of BCRP (unknown origin) expressed in MCF7/MX100 cells assessed as reversal of topotecan resistance; format: cell-based; how it was run: as §1
Homo sapiens [3] = organism: Homo sapiens; test: Selectivity index, ratio of EC50 for inhibition of MRP1 (unknown origin) expressed in 2008/MRP1 cells assessed as reversal of doxorubicin resistance to EC50 for inhibition of BCRP (unknown origin) transfected in HEK293/R2 cells assessed as reversal of topotecan resistance; format: cell-based; how it was run: as §1
2008 = test: Selectivity index, ratio of EC50 for inhibition of MRP1 (unknown origin) expressed in 2008/MRP1 cells assessed as reversal of doxorubicin resistance to Inhibition of BCRP (unknown origin) expressed in MCF7/MX100 cells assessed as reversal of topotecan resistance; format: cell-based; conditions: Homo sapiens; how it was run: as §1
BCRP (ABCG2) [4] = target: T1, BCRP (ABCG2) (Homo sapiens, UniProt Q9UNQ0); test: Inhibition of BCRP (unknown origin) expressed in HEK293/R2 cells assessed as conformational change by measuring increase in 5D3 shift at 1 uM preincubated for 15 mins followed by FITC mouse antihuman BCRP antibody addition measured after 30 mins by flow cytometry analysis; format: cell-based; conditions: HEK293/R2 cells expressing BCRP, time 45 min
T1 sequence (Q9UNQ0 whole entry): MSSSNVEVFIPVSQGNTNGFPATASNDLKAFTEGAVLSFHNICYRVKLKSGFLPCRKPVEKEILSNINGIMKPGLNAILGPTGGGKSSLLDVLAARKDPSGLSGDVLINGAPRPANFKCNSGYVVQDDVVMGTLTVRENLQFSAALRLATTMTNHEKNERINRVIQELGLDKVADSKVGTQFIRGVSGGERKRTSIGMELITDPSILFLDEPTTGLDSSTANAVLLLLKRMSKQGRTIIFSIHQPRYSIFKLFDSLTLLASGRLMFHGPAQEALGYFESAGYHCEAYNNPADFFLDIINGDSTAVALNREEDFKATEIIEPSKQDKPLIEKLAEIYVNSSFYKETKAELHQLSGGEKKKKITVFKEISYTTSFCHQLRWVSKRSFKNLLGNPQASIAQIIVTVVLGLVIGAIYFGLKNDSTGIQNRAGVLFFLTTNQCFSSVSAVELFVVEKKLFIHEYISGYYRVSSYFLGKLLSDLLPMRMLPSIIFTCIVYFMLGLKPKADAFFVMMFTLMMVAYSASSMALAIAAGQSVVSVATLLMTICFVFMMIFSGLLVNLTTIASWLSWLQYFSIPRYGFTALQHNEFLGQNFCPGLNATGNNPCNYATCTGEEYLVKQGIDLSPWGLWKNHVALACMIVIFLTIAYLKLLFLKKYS
How it was run: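 5 × 10^5 HEK293/R2 cells in FACS buffer were shaken 15 min at 37 °C with 1 μM compound. FITC 5D3 anti-BCRP was then added for 30 min at 37 °C and fluorescence read by flow cytometry on FL1. Compound-only background was subtracted and the untreated DMSO shift removed. Result is % of the 1 μM Ko143-induced shift.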

Homo sapiens [5] = organism: Homo sapiens; test: Selectivity index, ratio of EC50 for inhibition of P-gp (unknown origin) expressed in LCC6MDR cells assessed as reversal of mitoxantrone resistance to EC50 for inhibition of BCRP (unknown origin) expressed in HEK293/R2 cells assessed as reversal of mitoxantrone resistance; format: cell-based
How it was run: (§2)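 Selectivity index is the EC50 in 2008/MRP1 or LCC6MDR divided by the EC50 in HEK293/R2. All three lines were measured by 5-day mitoxantrone co-incubation with modulator, with MTS/PMS read-out at 490 nm.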

Homo sapiens [6] = organism: Homo sapiens; test: Selectivity index, ratio of EC50 for inhibition of MRP1 (unknown origin) expressed in 2008/MRP1 cells assessed as reversal of mitoxantrone resistance to EC50 for inhibition of BCRP (unknown origin) expressed in HEK293/R2 cells assessed as reversal of mitoxantrone resistance; format: cell-based; how it was run: as §2
[7] = target: T2, Broad substrate specificity ATP-binding cassette transporter ABCG2 (Homo sapiens, UniProt Q9UNQ0); test: Inhibition of BCRP (unknown origin) expressed in human HEK293/R2 cells assessed as increase in intracellular topotecan accumulation by measuring fold change at 1 uM after 2 hrs in presence of topotecan by flow cytometry analysis relative to control; format: cell-based; conditions: hek293/r2, 2 h
T2 sequence (Q9UNQ0 whole entry): T1 sequence (Q9UNQ0 whole entry)
How it was run: (§3)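 5 × 10^5 HEK293/pcDNA3.1 or HEK293/R2 cells in 1 mL were incubated 2 hr at 37 °C with 50 μM topotecan or 5 μM mitoxantrone plus 1 or 2 μM modulator, with DMSO as the vehicle control. Cells were washed in cold PBS and resuspended in FACS buffer. Flow cytometry read FL1 (topotecan) or FL4 (mitoxantrone) over 50,000 events, normalized to wild-type cells.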

[8] = target: T2, Broad substrate specificity ATP-binding cassette transporter ABCG2; test: Inhibition of BCRP (unknown origin) expressed in human HEK293/R2 cells assessed as increase in intracellular topotecan accumulation by measuring fold change at 2 uM after 2 hrs in presence of topotecan by flow cytometry analysis relative to control; format: cell-based; conditions: hek293/r2, 2 h; how it was run: as §3
[9] = target: T2, Broad substrate specificity ATP-binding cassette transporter ABCG2; test: Inhibition of BCRP (unknown origin) expressed in human HEK293/R2 cells assessed as increase in intracellular mitoxantrone accumulation by measuring fold change at 1 uM after 2 hrs in presence of mitoxantrone by flow cytometry analysis relative to control; format: cell-based; conditions: hek293/r2, 2 h; how it was run: as §3
[10] = target: T2, Broad substrate specificity ATP-binding cassette transporter ABCG2; test: Inhibition of BCRP (unknown origin) expressed in human HEK293/R2 cells assessed as increase in intracellular mitoxantrone accumulation by measuring fold change at 2 uM after 2 hrs in presence of mitoxantrone by flow cytometry analysis relative to control; format: cell-based; conditions: hek293/r2, 2 h; how it was run: as §3
[11] = target: T2, Broad substrate specificity ATP-binding cassette transporter ABCG2; test: Inhibition of BCRP (unknown origin) expressed in wild type HEK293/pcDNA3.1 cells assessed as increase in intracellular topotecan accumulation at 1 to 2 uM after 2 hrs in presence of topotecan by flow cytometry analysis relative to control; format: cell-based; conditions: hek293, 2 h, dose 1-2 µM; how it was run: as §3
[12] = target: T2, Broad substrate specificity ATP-binding cassette transporter ABCG2; test: Inhibition of BCRP (unknown origin) expressed in wild type HEK293/pcDNA3.1 cells assessed as increase in intracellular mitoxantrone accumulation at 1 to 2 uM after 2 hrs in presence of mitoxantrone by flow cytometry analysis relative to control; format: cell-based; conditions: hek293, 2 h, dose 1-2 µM; how it was run: as §3
HEK293 = test: Effect on BCRP protein expression in human HEK293/R2 cells at 1 to 3 uM after 24 hrs by flow cytometric analysis; format: functional, cell-based; conditions: dose 1-3 µM
How it was run: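 HEK293/R2 and HEK293/pcDNA3.1 cells were exposed to 0, 1 or 3 μM compound for 24 hr, with 0.1–0.3% DMSO as solvent control. Cells were trypsinized and stained with FITC anti-human BCRP for 45 min at 4 °C, with an IgG2b-FITC isotype control. Surface signal was read by flow cytometry on FL1 over 50,000 events.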

BCRP (ABCG2) [13] = target: T1, BCRP (ABCG2); test: Inhibition of BCRP (unknown origin) expressed in HEK293/R2 cells assessed as conformational change by measuring increase in 5D3 shift at 10 uM preincubated for 15 mins followed by FITC mouse antihuman BCRP antibody addition measured after 30 mins by flow cytometry analysis; format: cell-based; conditions: HEK293/R2 cells expressing BCRP, time 45 min
How it was run: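 HEK293/R2 cells (5 x 10⁵) in FACS buffer (0.1 % BSA, 1 mM EDTA in PBS) were pre-incubated with compound for 15 min at 37 °C with shaking. FITC anti-human BCRP antibody (clone 5D3) was then added for 30 min at 37 °C. Cells were washed and read by flow cytometry (FL1, 50,000 events). Compound-only FITC background and the DMSO-control signal were subtracted, and the shift was expressed as % of the 1 µM Ko143 shift.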

Structure (SMILES) | IC50 (L929) [µM] | Ratio EC50 (Homo sapiens [1]) | Ratio EC50 (Homo sapiens [2]) | Ratio EC50 (Homo sapiens [3]) | Ratio EC50 2008 | also measured
C#CCCCCOc1ccc(-c2oc3ccccc3c(=O)c2OCc2cccc(C(=O)OC)c2)cc1 | > 100 | 19 | 24 | 23 | 30 | 
COC(=O)c1cccc(COc2c(-c3ccc(OCCOCCOCCN=[N+]=[N-])cc3)oc3ccccc3c2=O)c1 | 28.4 | 35 | 18 | 118 | 60 | 
COc1cc2c(cc1OC)CN(CCc1ccc(NC(=O)c3cccc4c(=O)c5cccc(OC)c5[nH]c34)cc1)CC2 |  |  |  |  |  | inhibition at 0.5 h, 1 µM (BCRP (ABCG2) [4]): 100%
COC(=O)c1cccc(COc2c(-c3ccc(OCCOCCOCCn4cc(CCN5C(=O)c6ccccc6C5=O)nn4)cc3)oc3ccccc3c2=O)c1 | > 100 | 6 |  | 6 |  | 
COC(=O)c1cccc(COc2c(-c3ccc(OCCOCCn4cc(CCN5C(=O)c6ccccc6C5=O)nn4)cc3)oc3ccccc3c2=O)c1 | > 100 | 22 | 10 | 22 | 10 | 
COC(=O)c1cccc(COc2c(-c3ccc(OCCOCCOCCn4cc(CN(CCO)Cc5ccccc5)nn4)cc3)oc3ccccc3c2=O)c1 | > 100 | 220 | 193 | 714 | 625 | Ratio EC50 (Homo sapiens [5]): 5; Ratio EC50 (Homo sapiens [6]): 4; fold change (FC) [7]: 7.1; fold change (FC) [8]: 7; fold change (FC) [9]: 6.5; fold change (FC) [10]: 5.8; inhibition (INH) [11]: Not Active; inhibition (INH) [12]: Not Active; Activity (HEK293): inactive
COC(=O)c1cccc(COc2c(-c3ccc(OCCOCCN=[N+]=[N-])cc3)oc3ccccc3c2=O)c1 | 67.5 | 12 | 20 | 12 | 20 | 
COC(=O)c1cccc(COc2c(-c3ccc(OCCCCc4cn(CCOCCO)nn4)cc3)oc3ccccc3c2=O)c1 | 13.3 | 61 | 22 | 100 | 36 | 
CCOc1ccc(-c2nc3cc(-c4nc5cc(N6CCN(C)CC6)ccc5[nH]4)ccc3[nH]2)cc1 |  |  |  |  |  | inhibition at 0.5 h, 10 µM (BCRP (ABCG2) [13]): 19%
COC(=O)c1cccc(COc2c(-c3ccc(OCCOCCn4cc(CNc5ccccc5)nn4)cc3)oc3ccccc3c2=O)c1 | > 100 | 38 | 23 | 38 | 23 | 
COC(=O)c1cccc(COc2c(-c3ccc(OCCOCCn4cc(CN(C)Cc5ccccc5)nn4)cc3)oc3ccccc3c2=O)c1 | > 100 | 67 | 286 | 67 | 286 | Ratio EC50 (Homo sapiens [5]): 38; Ratio EC50 (Homo sapiens [6]): 40; fold change (FC) [7]: 7.2; fold change (FC) [8]: 7; fold change (FC) [9]: 6.2; fold change (FC) [10]: 6.3; inhibition (INH) [11]: Not Active; inhibition (INH) [12]: Not Active; Activity (HEK293): inactive
O=c1c(O)c(-c2ccc(O)c(O)c2)oc2cc(O)cc(O)c12 [QUERCETIN] |  |  |  |  |  | inhibition at 0.5 h, 10 µM (BCRP (ABCG2) [13]): 39%
COC(=O)c1cccc(COc2c(-c3ccc(OCCOCCOCCn4cc(CCCCOc5ccc(C=O)cc5)nn4)cc3)oc3ccccc3c2=O)c1 | 37.8 | 53 | 26 | 46 | 23 | 
COC(=O)c1cccc(COc2c(-c3ccc(OCCOCCOCCn4cc(CN(C)Cc5ccccc5)nn4)cc3)oc3ccccc3c2=O)c1 | > 100 | 51 | 29 | 62 | 35 | 
COC(=O)c1cccc(COc2c(-c3ccc(OCCOCCn4cc(CN(Cc5ccccc5)Cc5ccccc5)nn4)cc3)oc3ccccc3c2=O)c1 | > 100 | 31 | 34 | 31 | 34 | 
